Measured values of several laboratories.
Protocols differ between the studies behind these lines. Converted amounts (≈) assume the structure as drawn.
Organism: Pseudomonas aeruginosa

| Structure (SMILES) | assay | system | setting | quantity | result |
| --- | --- | --- | --- | --- | --- |
| CC1(C)S[C@@H]2[C@H](NC(=O)[C@H](N)c3ccc(O)cc3)C(=O)N2[C@H]1C(=O)O | microbial growth, disc diffusion | ATCC27853 | 500 µg/mL | inhibition zone | 13.8 mm |
| CC(C)COc1c(NC(=O)c2ccc(NC(=O)[C@H](CC(N)=O)NC(=O)c3ccc(NC(=O)c4ccc(C#N)cc4)cc3)cc2)ccc(C(=O)Nc2ccc(C(=O)O)cc2)c1O | microbial growth | PA14 |  | MIC | > 64 µg/mL |
| CCn1cc(C(=O)O)c(=O)c2cc(F)c(N3CCNCC3)cc21 | microbial killing, broth dilution | ATCC9027 |  | MBC | 2 µM |
| COc1cc(C=CC(=O)CC(c2ccc(N(C)C)cc2)n2ccnc2)ccc1O (stereo not shown) | microbial growth, disc diffusion | ATCC27853 | 250 µg/mL | inhibition zone | 7.66 mm |
| COc1c(C)c(OC(C)=O)c(C)c(O)c1C(=O)/C=C/c1ccccc1 | microbial killing, broth dilution | ATCC27853 |  | MBC | > 5000 µg/mL |
| O=C(Sc1cccccc1=O)c1ccccc1 | microbial growth, broth dilution | ATCC27853 |  | MIC80 | > 71.4 µM |
| C#CCCCCCCCCC=CCC(O)CC(O)CO (stereo not shown) | microbial growth, broth dilution | ATCC27853 |  | IC50 | > 200 µg/mL |
| COc1cc(C=CC(=O)CC(c2ccc([N+](=O)[O-])cc2)n2ccnc2)ccc1O (stereo not shown) | microbial growth, disc diffusion | ATCC27853 | 500 µg/mL | inhibition zone | 7.67 mm |
| O=C(O)c1cn(C2CC2)c2cc(N3CCNCC3)c(F)cc2c1=O | microbial growth, disc diffusion |  | 100 µg/mL, 24 h | inhibition zone | 16 mm |
| COc1cc(Cc2cnc(N)nc2N)cc(OC)c1OC | microbial killing, broth dilution |  | 48 h | MBC | 16 µg/mL |
| COc1c(C)c(OS(=O)(=O)c2ccc3ccccc3c2)c(C)c(O)c1C(=O)/C=C/c1ccccc1 | microbial killing, broth dilution | ATCC27853 |  | MBC | > 5000 µg/mL |
| O=c1cccccc1Sc1cccccc1=O | microbial growth, broth dilution | ATCC27853 |  | MIC80 | > 71.4 µM |
| CCCCCCCCCC(=O)Oc1c(C)c(O)c(C(=O)/C=C/c2ccccc2)c(OC)c1C | microbial killing, broth dilution | ATCC27853 |  | MBC | > 5000 µg/mL |
| CC1(C)SC2C(NC(=O)C(NC(=O)C3=C(O)C(Cc4ccsc4)NC3=O)c3ccccc3)C(=O)N2C1C(=O)O (stereo not shown) | microbial growth, well diffusion | PAO1 | 200 µM | inhibition zone | 11 mm |
| CCCCCC(=O)Oc1c(C)c(O)c(C(=O)/C=C/c2ccccc2)c(OC)c1C | microbial killing, broth dilution | ATCC27853 |  | MBC | > 5000 µg/mL |
| CC1(C)SC2C(NC(=O)C(NC(=O)C3=C(O)C4CCCN4C3=O)c3ccccc3)C(=O)N2C1C(=O)O (stereo not shown) | microbial growth, well diffusion | PAO1 | 200 µM | inhibition zone | 12 mm |
| COc1c(C)c(O)c(C)c(O)c1C(=O)/C=C/c1ccccc1 | microbial killing, broth dilution | ATCC27853 |  | MBC | > 5000 µg/mL |

| Structure (SMILES) | assay | system | setting | quantity | result |
| --- | --- | --- | --- | --- | --- |
| CC1(C)S[C@@H]2[C@H](NC(=O)[C@H](N)c3ccccc3)C(=O)N2[C@H]1C(=O)O | microbial growth, well diffusion | PAO1 | 200 µM | inhibition zone | 8 mm |
| CC(C)Oc1c(NC(=O)c2ccc(NC(=O)[C@H](CC(N)=O)NC(=O)c3ccc(NC(=O)c4ccccc4)cc3)cc2)ccc(C(=O)Nc2ccc(C(=O)O)cc2)c1O | microbial growth | PA14 |  | MIC | > 64 µg/mL |
| C[C@H]1NCc2cc(-c3ccc4c(=O)c(C(=O)O)cn(C5CC5)c4c3OC(F)F)ccc21 | microbial growth, broth dilution |  | clinical isolate | MIC50 | 2 µg/mL (≈ 4.69 µM) |
| O=C(Sc1cccccc1=O)c1ccc(C(F)(F)F)cc1 | microbial growth, broth dilution | ATCC27853 |  | MIC80 | > 71.4 µM |
| CC(C)Oc1c(NC(=O)c2ccc(NC(=O)[C@H](CC(N)=O)NC(=O)c3ccc(NC(=O)C(C)Oc4ccc(C#N)cc4)cc3)cc2)ccc(C(=O)Nc2ccc(C(=O)O)cc2)c1O (stereo partly shown) | microbial growth | PA14 |  | MIC | > 64 µg/mL |
| CC1(C)SC2C(NC(=O)C(NC(=O)C3=C(O)C(Cc4ccccc4)NC3=O)c3ccccc3)C(=O)N2C1C(=O)O (stereo not shown) | microbial growth, well diffusion | PAO1 | 200 µM | inhibition zone | 10.7 mm |
| O=C(Sc1cccccc1=O)c1cccc(C(F)(F)F)c1 | microbial growth, broth dilution | ATCC27853 |  | MIC80 | > 71.4 µM |
| COc1cc(C=Cc2cc(-c3ccc(N(C)C)cc3)nc(O)n2)ccc1O | microbial growth, disc diffusion | ATCC27853 | 250 µg/mL | inhibition zone | 7 mm |
| CC(C)Oc1c(NC(=O)c2ccc(NC(=O)[C@H](CC(N)=O)NC(=O)c3ccc(NC(=O)c4ccc(C5(C(F)(F)F)N=N5)cc4)cc3)cc2)ccc(C(=O)Nc2ccc(C(=O)O)cc2)c1O | microbial growth | PA14 |  | MIC | > 64 µg/mL |
| COc1cc(C=Cc2cc(-c3ccccc3)nc(O)n2)ccc1O | microbial growth, disc diffusion | ATCC27853 | 500 µg/mL | inhibition zone | 14.3 mm |
| CCN1CCN(C(=O)N[C@@H](C(=O)N[C@@H]2C(=O)N3[C@@H]2SC(C)(C)[C@@H]3C(=O)O)c2ccccc2)C(=O)C1=O | microbial growth, well diffusion | PAO1 | 200 µM | inhibition zone | 19 mm |
| COc1c(C)c(OC(=O)c2ccccc2)c(C)c(O)c1C(=O)/C=C/c1ccccc1 | microbial killing, broth dilution | ATCC27853 |  | MBC | > 5000 µg/mL |
| C=CCCCCCCCCCCCC(O)CC(O)CO (stereo not shown) | microbial growth, broth dilution | ATCC27853 |  | IC50 | > 200 µg/mL |
| COc1c(C)c(OC)c2c(c1C)OC(c1ccccc1)CC2=O (stereo not shown) | microbial killing, broth dilution | ATCC27853 |  | MBC | > 5000 µg/mL |
| CC(C)Oc1c(NC(=O)c2ccc(NC(=O)[C@H](CC(N)=O)NC(=O)c3ccc(CCNC(=O)c4ccc(C#N)cc4)cc3)cc2)ccc(C(=O)Nc2ccc(C(=O)O)cc2)c1O | microbial growth | PA14 |  | MIC | > 64 µg/mL |
| CC(C)c1cccc(=O)c(O)c1 | microbial growth, broth dilution | ATCC27853 |  | MIC80 | > 71.4 µM |
| COc1c(C)c(OS(=O)(=O)c2ccc3ccccc3c2)c(C)c(OS(=O)(=O)c2ccc3ccccc3c2)c1C(=O)/C=C/c1ccccc1 | microbial growth, well diffusion | ATCC27853 | 5 µg/mL | inhibition zone | 14 mm |
